In brackets after ≈: the same amount, converted by molar mass.
tested on: not listed separately; assay: Solubility of the compound in PBS buffer at pH 7.4; format: physicochemical; settings: not given

SMILES | solubility kinetic
N[C@@H]1CCCN(C(=O)O[C@@H]2CCC[C@]3(C2)OOC2(O3)C3CC4CC(C3)CC2C4)C1 (stereo partly specified) | 74.9 µM (≈ 30.4 µg/mL)
NC1CN(C(=O)O[C@H]2CCC[C@@]3(C2)OOC2(O3)C3CC4CC(C3)CC2C4)C1 (stereo partly specified) | 101 µM (≈ 38.2 µg/mL)
NC1(CNC(=O)O[C@H]2CCC[C@@]3(C2)OOC2(O3)C3CC4CC(C3)CC2C4)COC1 (stereo partly specified) | 87.7 µM (≈ 35.8 µg/mL)
NC1(CNC(=O)O[C@H]2CCC[C@@]3(C2)OOC2(O3)C3CC4CC(C3)CC2C4)CCC1 (stereo partly specified) | 162 µM (≈ 65.9 µg/mL)
N[C@@H]1CCN(C(=O)O[C@@H]2CCC[C@]3(C2)OOC2(O3)C3CC4CC(C3)CC2C4)C1 (stereo partly specified) | 167 µM (≈ 65.5 µg/mL)
NC1(CNC(=O)O[C@@H]2CCC[C@]3(C2)OOC2(O3)C3CC4CC(C3)CC2C4)CCCC1 (stereo partly specified) | 162 µM (≈ 68.1 µg/mL)
O=C(NCC1(O)COC1)O[C@H]1CCC[C@@]2(C1)OOC1(O2)C2CC3CC(C2)CC1C3 (stereo partly specified) | 112 µM (≈ 45.9 µg/mL)

tested on: Plasmodium berghei; assay: Antiplasmodial activity against Plasmodium berghei infected in female Swiss Webster mouse model assessed as survival at 10 mg/kg, po administered once daily for 2 days and measured upto 30 days; format: functional; settings: time 30 day
In short: (§1)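 Female Swiss Webster mice (~20 g) infected ip with 10^6 P. berghei-infected erythrocytes from a donor mouse. Dosing by oral gavage once daily for 1–2 days starting 1 h post-inoculation, in 10% DMSO/50% PEG400/40% of 20% HP-β-CD in water. Five mice per arm. Daily Giemsa smears from day 7, counting infected cells per 1000 erythrocytes. Body weight tracked. Euthanasia at >50% parasitemia or >15% weight loss. Followed to day 30; cure means no parasitemia at day 30. Survival reported as the day of the longest-surviving mouse.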

SMILES | Survival
N[C@@H]1CCCN(C(=O)O[C@@H]2CCC[C@]3(C2)OOC2(O3)C3CC4CC(C3)CC2C4)C1 (stereo partly specified) | 12 days
NC1(CNC(=O)O[C@H]2CCC[C@@]3(C2)OOC2(O3)C3CC4CC(C3)CC2C4)COC1 (stereo partly specified) | 9 days
NC1(CNC(=O)O[C@H]2CCC[C@@]3(C2)OOC2(O3)C3CC4CC(C3)CC2C4)CCC1 (stereo partly specified) | 13 days
NC1(CNC(=O)O[C@@H]2CCC[C@]3(C2)OOC2(O3)C3CC4CC(C3)CC2C4)CCCC1 (stereo partly specified) | 11 days
O=C(NCC1(O)COC1)O[C@H]1CCC[C@@]2(C1)OOC1(O2)C2CC3CC(C2)CC1C3 (stereo partly specified) | 6 days

tested on: not listed separately; assay: Metabolic stability in human liver microsomes assessed as intrinsic clearance; format: ADME, Microsome; settings: microsomes

SMILES | microsomal intrinsic clearance
N[C@@H]1CCCN(C(=O)O[C@@H]2CCC[C@]3(C2)OOC2(O3)C3CC4CC(C3)CC2C4)C1 (stereo partly specified) | 43.7 µL/min/mg
NC1CN(C(=O)O[C@H]2CCC[C@@]3(C2)OOC2(O3)C3CC4CC(C3)CC2C4)C1 (stereo partly specified) | < 11.6 µL/min/mg
NC1(CNC(=O)O[C@H]2CCC[C@@]3(C2)OOC2(O3)C3CC4CC(C3)CC2C4)COC1 (stereo partly specified) | 135 µL/min/mg
NC1(CNC(=O)O[C@H]2CCC[C@@]3(C2)OOC2(O3)C3CC4CC(C3)CC2C4)CCC1 (stereo partly specified) | 24.9 µL/min/mg
N[C@@H]1CCN(C(=O)O[C@@H]2CCC[C@]3(C2)OOC2(O3)C3CC4CC(C3)CC2C4)C1 (stereo partly specified) | 45.8 µL/min/mg
NC1(CNC(=O)O[C@@H]2CCC[C@]3(C2)OOC2(O3)C3CC4CC(C3)CC2C4)CCCC1 (stereo partly specified) | 29.9 µL/min/mg
O=C(NCC1(O)COC1)O[C@H]1CCC[C@@]2(C1)OOC1(O2)C2CC3CC(C2)CC1C3 (stereo partly specified) | 333 µL/min/mg

tested on: Plasmodium berghei; assay: Antiplasmodial activity against Plasmodium berghei infected in female Swiss Webster mouse model assessed as cure rate at 40 mg/kg, po measured upto 30 days relative to control; format: functional; settings: time <= 30 day

SMILES | Activity
N[C@@H]1CCN(C(=O)O[C@@H]2CCC[C@]3(C2)OOC2(O3)C3CC4CC(C3)CC2C4)C1 (stereo partly specified) | 20%

tested on: Plasmodium berghei; assay: Antiplasmodial activity against Plasmodium berghei infected in female Swiss Webster mouse model assessed as survival at 20 mg/kg, po administered once daily for 1 day; settings: not given

SMILES | Survival
NC1CN(C(=O)O[C@H]2CCC[C@@]3(C2)OOC2(O3)C3CC4CC(C3)CC2C4)C1 (stereo partly specified) | 5 days

tested on: not listed separately; assay: Toxicity in female Swiss Webster mouse infected with Plasmodium berghei assessed as drug tolerance at 10 mg/kg, po administered once daily for 2 days and measured upto 30 days; format: organism-based; settings: in vivo, 720 h, time 30 day; in short: as §1

SMILES | Activity
N[C@@H]1CCCN(C(=O)O[C@@H]2CCC[C@]3(C2)OOC2(O3)C3CC4CC(C3)CC2C4)C1 (stereo partly specified) | Non-Toxic
NC1(CNC(=O)O[C@H]2CCC[C@@]3(C2)OOC2(O3)C3CC4CC(C3)CC2C4)COC1 (stereo partly specified) | Non-Toxic
NC1(CNC(=O)O[C@@H]2CCC[C@]3(C2)OOC2(O3)C3CC4CC(C3)CC2C4)CCCC1 (stereo partly specified) | Non-Toxic
O=C(NCC1(O)COC1)O[C@H]1CCC[C@@]2(C1)OOC1(O2)C2CC3CC(C2)CC1C3 (stereo partly specified) | Non-Toxic

tested on: not listed separately; assay: Toxicity in female Swiss Webster mouse infected with Plasmodium berghei assessed as drug tolerance at 20 mg/kg, […]; format: organism-based; settings: in vivo, po

SMILES | Activity
NC1CN(C(=O)O[C@H]2CCC[C@@]3(C2)OOC2(O3)C3CC4CC(C3)CC2C4)C1 (stereo partly specified) | Non-Toxic
